From ChEMBL document CHEMBL4364270, “Structure-activity relationship studies on Bax activator SMBA1 for the treatment of ER-positive and triple-negative breast cancer” (Eur J Med Chem, 2019)

Key:
MDA-MB-231 [1] = assay: Potency index, ratio of SMBA1 IC50 to compound IC50 for antiproliferative activity against triple negative human MDA-MB-231 cells assessed as reduction in cell growth incubated for 48 hrs by MTT assay; type: functional
MDA-MB-231 [2] = assay: Antitumor activity against triple-negative human MDA-MB-231 cells xenografted in mouse assessed as reduction in tumor growth at 2.5 mg/kg, ip administered once daily for 7 days; type: functional; details: MDA-MB-231, ip, 168 h, read-out: GI
Summary of the method: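 Female nude mice (6 weeks) given 2.5×10^6 MDA-MB-231 cells in PBS into third mammary fat pad, randomized into four groups; at 200 mm³ tumor volume dosed i.p. daily for 7 days in 50% DMSO/50% PEG vehicle; tumor volume (0.5×L×W²) and body weight measured daily; one-way ANOVA.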

MDA-MB-231 [3] = assay: Induction of apoptosis in triple negative human MDA-MB-231 cells assessed as upregulation of caspase3 cleavage incubated for 48 hrs by Western blot analysis; type: functional, cell-based
MDA-MB-231 [4] = assay: Potency index, ratio of IC50 of (E/Z)-2-(2-((2-nitro-9H-fluoren 9-ylidene)methyl)phenoxy)ethan-1-amine to IC50 of compound for antiproliferative activity against triple negative human MDA-MB-231 cells assessed as reduction in cell growth incubated for 48 hrs by MTT assay; type: functional
MDA-MB-468 = assay: Antiproliferative activity against triple negative human MDA-MB-468 cells assessed as reduction in cell growth at 1 uM incubated for 72 hrs by MTT assay relative to control; type: functional; details: MDA-MB-468, 72 h
Summary of the method: (§1)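 MTT viability after 72 h exposure at indicated concentrations; cells seeded at 1×10^3 cells/well (T47D, MDA-MB-468, MCF-10A, MCF-7/ADR) in 96-well plates; quadruplicate wells, independently repeated three times; IC50 as mean ± SE of at least three experiments.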

MCF7 [5] = assay: Antiproliferative activity against ER-positive human MCF7 cells assessed as reduction in cell growth at 1 uM incubated for 48 hrs by MTT assay relative to control; type: functional; details: MCF7, 48 h
Summary of the method: (§2)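 MTT viability: MCF-7 and MDA-MB-231 seeded 1×10^4 cells/well, exposed to DMSO or 0.01-100 μM for 48 h; MTT (5 mg/mL in PBS) added 4 h, formazan dissolved in DMSO, OD 550 nm; quadruplicate wells; IC50 fitted for compounds giving >50% inhibition at 10 µM; at least three independent experiments.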

T47D = assay: Antiproliferative activity against ER-positive human T47D cells assessed as reduction in cell growth incubated for 72 hrs by MTT assay; type: functional, cell-based; summary of the method: as §1
MCF7 [6] = assay: Antiproliferative activity against ER-positive human MCF7 cells assessed as reduction in cell growth incubated for 48 hrs by MTT assay; type: functional, cell-based; details: MCF7, 48 h; summary of the method: as §2
MCF7 [7] = assay: Potency index, ratio of IC50 of (E/Z)-2-(2-((2-nitro-9H-fluoren 9-ylidene)methyl)phenoxy)ethan-1-amine to IC50 of compound for antiproliferative activity against ER-positive human MCF7 cells assessed as reduction in cell growth incubated for 48 hrs by MTT assay; type: functional

IC50 (T47D): 1200 nM | IC50 (MCF7 [6]): 60 nM
Structure (SMILES): NCCOc1ncccc1C=C1c2ccccc2-c2ccc([N+](=O)[O-])cc21
Ratio IC50 (MDA-MB-231 [1]): 80 - 130 | inhibition in vivo at 2.5 mg/kg (MDA-MB-231 [2]): 55% | Activity (MDA-MB-231 [3]): Dose-dependent effect | Ratio IC50 (MDA-MB-231 [4]): 40 - 60 | inhibition at 1 µM (MDA-MB-468): > 50% | inhibition at 1 µM (MCF7 [5]): > 50% | Ratio IC50 (MCF7 [7]): 40 - 60
